Source: the M2OR odorant receptor database

Experiments:
Conditions in all cases: stereoisomer not certain
OR4F3 (Homo sapiens) = OR4F3 (Homo sapiens) (UniProt Q6IEY1)
Summary of the method: (§1)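 Transient luciferase assays in mammalian cell lines were common, though methods varied by source. The values come from published papers and their supplementary material, with extra details from the original authors when needed. Responsive refers to a measured signal the original authors judged statistically different from baseline, and non-responsive (inactive) to the remainder.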

OR4F4 (Homo sapiens) = OR4F4 (Homo sapiens) (UniProt Q96R69)
Chain of OR4F4 (Homo sapiens) (Q96R69 whole entry): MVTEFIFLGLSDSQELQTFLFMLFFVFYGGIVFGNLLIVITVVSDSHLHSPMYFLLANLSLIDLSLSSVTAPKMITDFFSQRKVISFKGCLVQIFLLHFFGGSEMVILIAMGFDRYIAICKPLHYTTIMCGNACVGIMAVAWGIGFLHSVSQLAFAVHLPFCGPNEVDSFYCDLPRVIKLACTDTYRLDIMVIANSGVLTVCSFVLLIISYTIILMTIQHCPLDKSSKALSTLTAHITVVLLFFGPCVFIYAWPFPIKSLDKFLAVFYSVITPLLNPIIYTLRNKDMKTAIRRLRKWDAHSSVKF
Summary of the method: as §1

OR4F5 (Homo sapiens) = OR4F5 (Homo sapiens) (UniProt Q8NH21)
Chain of OR4F5 (Homo sapiens) (Q8NH21 whole entry): as the sequence (Q96R69 whole entry) above, with A141T, P160L, C221R, R293Q counted along it
Summary of the method: as §1

OR4F5 T141A Q293R = system: OR4F5 T141A Q293R
Summary of the method: as §1

OR4F6 (Homo sapiens) = OR4F6 (Homo sapiens) (UniProt Q8NGB9)
Chain of OR4F6 (Homo sapiens) (Q8NGB9 whole entry): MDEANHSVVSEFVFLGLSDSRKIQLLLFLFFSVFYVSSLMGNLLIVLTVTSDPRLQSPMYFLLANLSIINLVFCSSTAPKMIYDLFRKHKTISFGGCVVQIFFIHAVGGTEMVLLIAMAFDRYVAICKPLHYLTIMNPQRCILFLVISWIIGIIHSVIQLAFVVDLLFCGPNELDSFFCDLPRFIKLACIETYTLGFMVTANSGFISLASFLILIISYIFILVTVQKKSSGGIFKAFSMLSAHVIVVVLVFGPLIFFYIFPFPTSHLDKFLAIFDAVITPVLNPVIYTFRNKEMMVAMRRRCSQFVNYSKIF
Summary of the method: as §1

OR4K1 (Homo sapiens) = OR4K1 (Homo sapiens) (UniProt Q8NGD4)
Chain of OR4K1 (Homo sapiens) (Q8NGD4 whole entry): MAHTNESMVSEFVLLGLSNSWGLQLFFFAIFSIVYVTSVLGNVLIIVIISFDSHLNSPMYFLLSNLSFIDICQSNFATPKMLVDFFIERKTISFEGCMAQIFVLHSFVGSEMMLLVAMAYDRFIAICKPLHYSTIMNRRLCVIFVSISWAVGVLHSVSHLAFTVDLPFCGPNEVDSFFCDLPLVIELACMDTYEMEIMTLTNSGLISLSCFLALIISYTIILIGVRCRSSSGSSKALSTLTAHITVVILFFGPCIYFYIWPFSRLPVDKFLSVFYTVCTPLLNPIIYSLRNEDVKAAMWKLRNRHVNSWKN
Summary of the method: as §1

OR4K1 R304H = system: OR4K1 R304H
Chain of OR4K1 R304H (as listed by the source, stated change not applied): as the sequence (Q8NGD4 whole entry) above, with R304H counted along it
Summary of the method: as §1

OR4K13 (Homo sapiens) = OR4K13 (Homo sapiens) (UniProt Q8NH42)
Chain of OR4K13 (Homo sapiens) (Q8NH42 whole entry): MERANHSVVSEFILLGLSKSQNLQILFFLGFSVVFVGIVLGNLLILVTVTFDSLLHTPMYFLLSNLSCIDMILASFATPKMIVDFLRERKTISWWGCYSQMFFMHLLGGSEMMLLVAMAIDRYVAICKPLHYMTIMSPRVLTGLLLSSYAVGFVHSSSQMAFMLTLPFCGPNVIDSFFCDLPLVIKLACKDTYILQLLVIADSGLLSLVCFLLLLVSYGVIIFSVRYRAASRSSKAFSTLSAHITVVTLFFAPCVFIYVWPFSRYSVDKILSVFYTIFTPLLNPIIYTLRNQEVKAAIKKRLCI
Summary of the method: as §1

OR4K14 (Homo sapiens) = OR4K14 (Homo sapiens) (UniProt Q8NGD5)
Chain of OR4K14 (Homo sapiens) (Q8NGD5 whole entry): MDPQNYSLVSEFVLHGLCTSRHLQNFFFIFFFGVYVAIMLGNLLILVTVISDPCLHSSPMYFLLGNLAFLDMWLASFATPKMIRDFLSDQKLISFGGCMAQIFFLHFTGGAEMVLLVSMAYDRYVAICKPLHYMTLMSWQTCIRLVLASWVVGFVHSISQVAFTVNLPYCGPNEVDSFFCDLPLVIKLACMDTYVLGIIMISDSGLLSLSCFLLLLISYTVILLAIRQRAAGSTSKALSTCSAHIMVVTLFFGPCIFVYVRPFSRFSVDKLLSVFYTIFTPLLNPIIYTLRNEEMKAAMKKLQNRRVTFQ
Summary of the method: as §1

OR4K2 (Homo sapiens) = OR4K2 (Homo sapiens) (UniProt Q8NGD2)
Chain of OR4K2 (Homo sapiens) (Q8NGD2 whole entry): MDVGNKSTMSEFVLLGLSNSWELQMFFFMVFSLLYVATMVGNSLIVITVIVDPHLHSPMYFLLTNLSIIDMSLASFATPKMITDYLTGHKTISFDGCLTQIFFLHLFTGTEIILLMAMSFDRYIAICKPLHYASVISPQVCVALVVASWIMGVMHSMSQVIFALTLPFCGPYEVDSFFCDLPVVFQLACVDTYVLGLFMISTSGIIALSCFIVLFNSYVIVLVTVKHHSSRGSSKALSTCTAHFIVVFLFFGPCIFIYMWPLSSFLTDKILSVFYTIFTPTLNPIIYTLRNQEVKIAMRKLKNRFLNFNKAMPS
Summary of the method: as §1

OR4K2 = system: OR4K2
Chain of OR4K2 (as listed by the source): as the sequence (Q8NGD2 whole entry) above, with N307I counted along it
Summary of the method: as §1

OR4K5 (Homo sapiens) = OR4K5 (Homo sapiens) (UniProt Q8NGD3)
Chain of OR4K5 (Homo sapiens) (Q8NGD3 whole entry): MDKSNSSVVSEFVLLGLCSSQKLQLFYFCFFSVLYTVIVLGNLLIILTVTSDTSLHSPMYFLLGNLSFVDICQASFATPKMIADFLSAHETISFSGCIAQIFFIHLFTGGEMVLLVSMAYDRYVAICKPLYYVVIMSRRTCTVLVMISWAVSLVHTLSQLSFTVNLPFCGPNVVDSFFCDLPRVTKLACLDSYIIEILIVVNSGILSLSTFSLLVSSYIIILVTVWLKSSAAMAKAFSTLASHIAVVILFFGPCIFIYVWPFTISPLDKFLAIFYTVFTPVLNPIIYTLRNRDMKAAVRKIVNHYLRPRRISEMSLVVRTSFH
Summary of the method: as §1

OR4KF = system: OR4KF
Chain of OR4KF (as listed by the source): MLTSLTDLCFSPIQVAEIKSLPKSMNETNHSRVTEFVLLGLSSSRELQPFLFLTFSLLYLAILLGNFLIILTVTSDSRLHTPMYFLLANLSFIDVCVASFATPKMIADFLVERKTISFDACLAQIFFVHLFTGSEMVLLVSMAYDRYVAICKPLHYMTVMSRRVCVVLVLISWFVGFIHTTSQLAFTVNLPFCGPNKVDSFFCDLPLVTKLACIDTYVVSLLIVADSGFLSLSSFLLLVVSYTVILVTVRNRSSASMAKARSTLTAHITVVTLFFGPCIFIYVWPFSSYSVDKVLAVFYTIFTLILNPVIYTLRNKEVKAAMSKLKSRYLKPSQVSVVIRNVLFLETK
Summary of the method: as §1

OR4KH = system: OR4KH
Chain of OR4KH (as listed by the source): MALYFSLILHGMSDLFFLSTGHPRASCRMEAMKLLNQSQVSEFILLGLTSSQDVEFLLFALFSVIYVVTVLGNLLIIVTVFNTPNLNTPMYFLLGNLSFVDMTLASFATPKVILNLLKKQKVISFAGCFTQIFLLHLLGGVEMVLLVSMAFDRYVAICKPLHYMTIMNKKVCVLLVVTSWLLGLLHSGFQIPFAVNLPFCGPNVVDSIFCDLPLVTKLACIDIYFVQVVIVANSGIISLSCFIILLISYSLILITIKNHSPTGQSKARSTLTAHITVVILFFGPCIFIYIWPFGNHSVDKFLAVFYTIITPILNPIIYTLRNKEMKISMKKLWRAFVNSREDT
Summary of the method: as §1

OR4L1 (Homo sapiens) = OR4L1 (Homo sapiens) (UniProt Q8NH43)
Chain of OR4L1 (Homo sapiens) (Q8NH43 whole entry): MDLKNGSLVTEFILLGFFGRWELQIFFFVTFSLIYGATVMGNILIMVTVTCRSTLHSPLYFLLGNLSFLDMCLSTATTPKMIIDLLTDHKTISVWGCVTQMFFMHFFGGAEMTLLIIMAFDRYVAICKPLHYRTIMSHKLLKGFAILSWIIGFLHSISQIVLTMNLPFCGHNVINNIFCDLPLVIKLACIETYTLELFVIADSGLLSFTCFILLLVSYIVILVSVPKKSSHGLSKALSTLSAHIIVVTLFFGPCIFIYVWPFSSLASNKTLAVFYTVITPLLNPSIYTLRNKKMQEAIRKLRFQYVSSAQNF
Summary of the method: as §1

OR4L1 = system: OR4L1
Chain of OR4L1 (as listed by the source): as the sequence (Q8NH43 whole entry) above, with R52S counted along it
Summary of the method: as §1

OR4M1 (Homo sapiens) = OR4M1 (Homo sapiens) (UniProt Q8NGD0)
Chain of OR4M1 (Homo sapiens) (Q8NGD0 whole entry): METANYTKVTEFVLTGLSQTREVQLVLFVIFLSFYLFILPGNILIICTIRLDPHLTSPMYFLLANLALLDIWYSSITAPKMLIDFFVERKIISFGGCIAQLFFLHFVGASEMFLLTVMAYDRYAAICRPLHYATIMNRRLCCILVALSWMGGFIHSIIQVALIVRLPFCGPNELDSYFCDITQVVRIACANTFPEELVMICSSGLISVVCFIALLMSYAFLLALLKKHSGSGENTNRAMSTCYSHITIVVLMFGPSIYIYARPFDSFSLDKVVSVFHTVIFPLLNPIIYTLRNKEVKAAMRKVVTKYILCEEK
Summary of the method: as §1

OR4K15 (Homo sapiens) = OR4K15 (Homo sapiens) (UniProt Q8NH41)
Summary of the method: as §1

OR4K17 (Homo sapiens) = OR4K17 (Homo sapiens) (UniProt Q8NGC6)
Chain of OR4K17 (Homo sapiens) (Q8NGC6 as listed by the source): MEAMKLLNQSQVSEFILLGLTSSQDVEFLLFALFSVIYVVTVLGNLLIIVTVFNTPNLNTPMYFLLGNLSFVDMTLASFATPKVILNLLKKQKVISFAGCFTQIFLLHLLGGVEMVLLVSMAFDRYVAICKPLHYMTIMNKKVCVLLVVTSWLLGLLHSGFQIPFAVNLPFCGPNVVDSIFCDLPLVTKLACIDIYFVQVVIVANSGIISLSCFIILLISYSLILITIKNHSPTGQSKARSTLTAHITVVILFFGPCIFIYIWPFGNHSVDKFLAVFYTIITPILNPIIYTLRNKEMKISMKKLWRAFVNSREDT
Summary of the method: as §1

OR4K3 (Homo sapiens) = OR4K3 (Homo sapiens) (UniProt Q96R72)
Chain of OR4K3 (Homo sapiens) (Q96R72 whole entry): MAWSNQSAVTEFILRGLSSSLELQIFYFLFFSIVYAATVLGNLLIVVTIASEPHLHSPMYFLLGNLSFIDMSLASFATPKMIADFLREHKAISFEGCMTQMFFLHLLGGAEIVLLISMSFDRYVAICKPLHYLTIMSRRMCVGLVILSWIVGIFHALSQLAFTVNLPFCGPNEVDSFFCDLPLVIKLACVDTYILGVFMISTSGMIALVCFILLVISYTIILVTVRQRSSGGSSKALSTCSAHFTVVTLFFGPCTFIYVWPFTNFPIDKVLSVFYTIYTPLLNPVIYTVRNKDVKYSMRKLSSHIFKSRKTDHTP
Summary of the method: as §1

Measured: odorant receptor agonist call;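 also: active if original authors judged signal statistically different from baseline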

Chain of OR4F3 (Homo sapiens) (Q6IEY1 whole entry): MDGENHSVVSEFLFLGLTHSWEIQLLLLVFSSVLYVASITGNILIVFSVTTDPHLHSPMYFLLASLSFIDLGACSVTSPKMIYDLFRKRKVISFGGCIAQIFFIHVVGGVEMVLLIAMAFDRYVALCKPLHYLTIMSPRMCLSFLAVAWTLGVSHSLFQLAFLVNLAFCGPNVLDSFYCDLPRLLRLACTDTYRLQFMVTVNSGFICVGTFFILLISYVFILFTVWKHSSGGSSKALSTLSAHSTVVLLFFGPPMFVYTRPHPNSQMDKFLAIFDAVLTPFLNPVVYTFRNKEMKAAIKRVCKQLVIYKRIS

C=CCOC(=O)Cc1ccccc1
not listed: OR4K15 (Homo sapiens) | OR4K17 (Homo sapiens) | OR4K3 (Homo sapiens)
inactive: all other assays above

Cc1c([N+](=O)[O-])c(C)c([N+](=O)[O-])c(C(C)(C)C)c1[N+](=O)[O-]
not listed: OR4F5 T141A Q293R | OR4K1 R304H | OR4K2 | OR4KF | OR4KH | OR4L1
inactive: all other assays above
